Assay results reported in ChEMBL document CHEMBL1212830, “The structure-activity relationship of the 3-oxy site in the anticonvulsant (R)-N-benzyl 2-acetamido-3-methoxypropionamide” (J Med Chem, 2010).

What was measured:
Mus musculus [1] = assay: Anticonvulsant activity in ip dosed albino Carworth Farms number 1 mouse assessed as protection against maximal electroshock-induced seizure; format: functional; details: albino Carworth Farms number 1, ip
Method in brief: (§1)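 Maximal electroshock (MES) seizure test within the NINDS Anticonvulsant Screening Program. Protection is scored as block of induced hind limb extension. Mice are dosed ip and rats po.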

Mus musculus [2] = assay: Anticonvulsant activity in ip dosed 6 Hz psychomotor seizure model of albino Carworth Farms number 1 mouse assessed as protection against seizure; format: functional; details: albino Carworth Farms number 1, ip
Method in brief: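 Psychomotor 6 Hz seizure test at 32 mA in mice, compound given intraperitoneally, run within the NINDS Anticonvulsant Screening Program. Median effective dose (ED50) in mg/kg from quantitative screening.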

Rattus norvegicus [3] = assay: Anticonvulsant activity in po dosed albino Sprague-Dawley rat assessed as protection against maximal electroshock-induced seizure; format: functional; details: albino Spague-Dawley; method in brief: as §1
[4] = Neurotoxicity in po dosed albino Sprague-Dawley rat by rotarod test; format: toxicity, organism-based, albino Spague-Dawley; details: in vivo
Method in brief: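 Rotorod test for behavioural neurotoxicity (mice ip, rats po). Median dose causing neurological impairment in 50% of animals (TD50, mg/kg) is determined only for compounds active in the MES test. The highest rat dose tested was 500 mg/kg.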

Rattus norvegicus [5] = assay: Protective index, ratio of neurotoxicity TD50 to anticonvulsant ED50 for po dosed albino Spague-Dawley rat; format: functional
Method in brief: (§2)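 Protective index is calculated as rotorod TD50 divided by MES ED50, both in mg/kg and from the same species and route (mice ip, rats po).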

Rattus norvegicus [6] = assay: Anticonvulsant activity in ip dosed albino Sprague-Dawley rat assessed as protection against maximal electroshock-induced seizure; format: functional; details: albino Spague-Dawley
Method in brief: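 Run under the NINDS Anticonvulsant Screening Program. Rats received compound intraperitoneally as a stated exception to the usual oral rat route. Protection meant blocking hind-limb extension in the maximal electroshock test. ED50 was derived from quantitative dose-response screening of compounds with significant activity.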

[7] = Neurotoxicity in ip dosed albino Sprague-Dawley rat by rotarod test; format: toxicity, organism-based, albino Spague-Dawley; details: in vivo
[8] = Neurotoxicity in ip dosed albino Carworth Farms number 1 mouse by rotarod test; format: toxicity, organism-based; details: in vivo
Mus musculus [9] = assay: Protective index, ratio of neurotoxicity TD50 to anticonvulsant ED50 for ip dosed albino Carworth Farms number 1 mouse; format: functional; method in brief: as §2
Rattus norvegicus [10] = assay: Neurotoxicity in albino Sprague-Dawley rat assessed as induction of ataxia at up to 3000 mg/kg, po by rotarod test; format: toxicity, organism-based, albino Spague-Dawley; set-up: dose 3000 mg/kg, route oral; details: in vivo
Method in brief: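 Rats were dosed orally. Median neurotoxic dose (TD50) was taken from behavioural neurological impairment, judged with the rotarod test. It was determined only for compounds with significant activity in the maximal electroshock test. Testing was done under the NINDS Anticonvulsant Screening Program procedures.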

`C#CCOC[C@@H](NC(C)=O)C(=O)NCc1ccccc1` gave an ED50 (Mus musculus [1]) of 16 mg/kg, an ED50 (Mus musculus [2]) of 29 mg/kg and an ED50 (Rattus norvegicus [3]) of 7.9 mg/kg. The TD50 [4] was over 500 mg/kg and the “Ratio TD50/ED50” value (Rattus norvegicus [5]) was over 63.

`CC(=O)N[C@H](COCCN=[N+]=[N-])C(=O)NCc1ccccc1` showed an ED50 (Mus musculus [1]) of 100 mg/kg, an ED50 (Mus musculus [2]) of 44 mg/kg and an ED50 (Rattus norvegicus [3]) of over 40 mg/kg. The “Ratio TD50/ED50” value (Rattus norvegicus [5]) was over 13, the ED50 (Rattus norvegicus [6]) was 5.7 mg/kg and the TD50 [7] was 78 mg/kg.

For `CC(=O)N[C@H](COCCN=C=S)C(=O)NCc1ccccc1`, the ED50 (Mus musculus [1]) was over 300 mg/kg, the TD50 [8] was 100 mg/kg and the ED50 (Rattus norvegicus [3]) was under 30 mg/kg. The TD50 [4] was over 30 mg/kg.

With `[2H]C([2H])([2H])OC[C@@H](NC(C)=O)C(=O)NCc1ccccc1` the ED50 (Rattus norvegicus [3]) was 5.2 mg/kg and the TD50 [4] was 200 mg/kg.

For `CC(=O)N[C@H](COC1CCCCC1)C(=O)NCc1ccccc1`, the ED50 (Mus musculus [1]) was 100 mg/kg, the TD50 [8] was 300 mg/kg and the ED50 (Rattus norvegicus [3]) was 30 mg/kg. The TD50 [4] was over 30 mg/kg.

With `CC#CCOC[C@@H](NC(C)=O)C(=O)NCc1ccccc1` the ED50 (Mus musculus [1]) was 30 mg/kg, the TD50 [8] was 30 mg/kg and the ED50 (Rattus norvegicus [3]) was 6.4 mg/kg. It also gave a TD50 [4] of over 500 mg/kg.

`CC(=O)N[C@H](COCC1CCCCC1)C(=O)NCc1ccccc1` gave an ED50 (Mus musculus [1]) of 100 mg/kg and a TD50 [8] of 300 mg/kg.

With `CC(=O)N[C@H](COCc1ccccc1)C(=O)NCc1ccccc1` the ED50 (Mus musculus [1]) was 64 mg/kg, the TD50 [8] was 200 mg/kg and the “Ratio TD50/ED50” value (Mus musculus [9]) was 3.2. It also gave an ED50 (Rattus norvegicus [3]) of over 30 mg/kg and a TD50 [4] of over 30 mg/kg.

With `C=CCCOC[C@@H](NC(C)=O)C(=O)NCc1ccccc1` the ED50 (Mus musculus [1]) was 30 mg/kg, the TD50 [8] was 100 mg/kg and the ED50 (Rattus norvegicus [3]) was 17 mg/kg. The TD50 [4] was over 500 mg/kg and the “Ratio TD50/ED50” value (Rattus norvegicus [5]) was over 29.

With `CC(=O)N[C@H](COCCC1CC1)C(=O)NCc1ccccc1` the ED50 (Mus musculus [1]) was 46 mg/kg, the TD50 [8] was 85 mg/kg and the “Ratio TD50/ED50” value (Mus musculus [9]) was 1.9. The ED50 (Rattus norvegicus [3]) was over 30 mg/kg and the TD50 [4] was over 30 mg/kg.

In the case of `C#CCCOC[C@@H](NC(C)=O)C(=O)NCc1ccccc1`, the ED50 (Mus musculus [1]) is reported as 30 mg/kg, the TD50 [8] is reported as 30 mg/kg and the ED50 (Rattus norvegicus [3]) is reported as 11 mg/kg. For the same molecule, the TD50 [4] was 250 mg/kg and the “Ratio TD50/ED50” value (Rattus norvegicus [5]) was over 23.

`CC(=O)N[C@H](COCCc1ccccc1)C(=O)NCc1ccccc1` gave an ED50 (Mus musculus [1]) of 100 mg/kg, a TD50 [8] of 100 mg/kg and an ED50 (Rattus norvegicus [3]) of over 30 mg/kg. The TD50 [4] was over 30 mg/kg.

With `CC(=O)N[C@H](COCCC1(C)N=N1)C(=O)NCc1ccccc1` the ED50 (Mus musculus [1]) was 30 mg/kg, the TD50 [8] was 100 mg/kg and the ED50 (Rattus norvegicus [3]) was 44 mg/kg. For the same molecule, the TD50 [4] was over 500 mg/kg and the “Ratio TD50/ED50” value (Rattus norvegicus [5]) was over 11.

`CC(=O)N[C@H](COCCC=O)C(=O)NCc1ccccc1` gave an ED50 (Mus musculus [1]) of over 300 mg/kg, a TD50 [8] of over 300 mg/kg and an ED50 (Rattus norvegicus [3]) of over 100 mg/kg.

Work on `CC(=O)NCCOC[C@@H](NC(C)=O)C(=O)NCc1ccccc1` yielded an ED50 (Mus musculus [1]) of over 300 mg/kg, a TD50 [8] of over 300 mg/kg and an ED50 (Rattus norvegicus [3]) of over 30 mg/kg. It also gave a TD50 [4] of over 30 mg/kg.

With `COCc1cn(CCOC[C@@H](NC(C)=O)C(=O)NCc2ccccc2)nn1` the ED50 (Mus musculus [1]) was over 300 mg/kg, the ED50 (Mus musculus [2]) was over 100 mg/kg and the TD50 [8] was over 300 mg/kg.

`COCCOC[C@@H](NC(C)=O)C(=O)NCc1ccccc1` showed an ED50 (Mus musculus [1]) of 30 mg/kg and a TD50 [8] of 300 mg/kg.

For `CC(=O)N[C@H](COC(C)C)C(=O)NCc1ccccc1`, the ED50 (Mus musculus [1]) was 23 mg/kg, the ED50 (Mus musculus [2]) was 23 mg/kg and the “Ratio TD50/ED50” value (Mus musculus [9]) was 3.3. For the same molecule, the ED50 (Rattus norvegicus [3]) was 8.6 mg/kg, the TD50 [4] was over 500 mg/kg and the “Ratio TD50/ED50” value (Rattus norvegicus [5]) was over 58.

In the case of `CCOC[C@@H](NC(C)=O)C(=O)NCc1ccccc1`, the ED50 (Mus musculus [1]) is reported as 7.9 mg/kg, the “Ratio TD50/ED50” value (Mus musculus [9]) is reported as 5.6 and the ED50 (Rattus norvegicus [3]) is reported as 5.6 mg/kg. For the same molecule, the TD50 [4] was over 500 mg/kg and the “Ratio TD50/ED50” value (Rattus norvegicus [5]) was over 89.

`COCCOCCOC[C@@H](NC(C)=O)C(=O)NCc1ccccc1` showed an ED50 (Mus musculus [1]) of over 300 mg/kg, an ED50 (Mus musculus [2]) of over 100 mg/kg and a TD50 [8] of over 300 mg/kg. It also gave an ED50 (Rattus norvegicus [3]) of over 30 mg/kg and a TD50 [4] of over 50 mg/kg.

For `CC(=O)N[C@H](COC(C)(C)C)C(=O)NCc1ccccc1`, the ED50 (Mus musculus [1]) was 30 mg/kg and the TD50 [8] was 300 mg/kg.

For `CC(=O)N[C@H](COc1ccccc1)C(=O)NCc1ccccc1`, the ED50 (Mus musculus [1]) was 100 mg/kg and the TD50 [8] was over 600 mg/kg.

For `CC(=O)N[C@H](COCCC1CO1)C(=O)NCc1ccccc1` (mixture of isomers), the ED50 (Mus musculus [1]) was over 300 mg/kg and the TD50 [8] was over 300 mg/kg.

In the case of `C=CCOCC(NC(C)=O)C(=O)NCc1ccccc1` (racemic), the ED50 (Mus musculus [1]) is reported as 30 mg/kg and the TD50 [8] is reported as 30 mg/kg.

In the case of `COC[C@@H](NC(C)=O)C(=O)NCc1ccccc1` [LACOSAMIDE], the TD50 [4] is reported as over 500 mg/kg.

`CCC1(c2ccccc2)C(=O)NC(=O)NC1=O` [PHENOBARBITAL] gave an ED50 (Mus musculus [1]) of 22 mg/kg and an ED50 (Rattus norvegicus [3]) of 9.1 mg/kg.

With `O=C1NC(=O)C(c2ccccc2)(c2ccccc2)N1` [PHENYTOIN] the ED50 (Rattus norvegicus [3]) was 30 mg/kg and the Activity (Rattus norvegicus [10]) was “Non-toxic”.

`CCCC(CCC)C(=O)O` [VALPROIC ACID] showed an ED50 (Mus musculus [1]) of 270 mg/kg.
